Test results as given in ChEMBL document CHEMBL1629526, “4-[1-(Substituted aryl/alkyl carbonyl)-benzoimidazol-2-yl]-benzenesulfonic acids: synthesis, antimicrobial activity, QSAR studies, and antiviral evaluation” (Eur J Med Chem, 2010).
≈ marks a conversion by molar mass, not a printed value.

Tests used:
[1] = Cytotoxicity against human HeLa cells assessed as cell viability by MTS assay; assay type: cell-based; conditions: HeLa cells
Procedure, shortened: (§1)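 Uninfected cultures were run in parallel with the antiviral assays. Viability was read by colorimetric formazan MTS assay.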

[2] = test system: Respiratory syncytial virus; test: Antiviral activity against Respiratory syncytial virus infected in human HeLa cells assessed as inhibition of virus induced cytopathicity after 2 to 4 days by MTS assay; assay type: functional, organism-based
[3] = test system: Vesicular stomatitis virus; test: Antiviral activity against Vesicular stomatitis virus infected in human HeLa cells assessed as inhibition of virus induced cytopathicity after 2 to 4 days by MTS assay; assay type: functional, organism-based
[4] = Cytotoxicity against human HeLa cells assessed as altered cell morphology; assay type: cell-based
Procedure, shortened: (§2)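 Uninfected cell cultures run alongside the antiviral assays, exposed to serial compound dilutions and incubated at 37 °C for 2–4 days. Toxicity was scored microscopically and reported as the minimum cytotoxic concentration (MCC), the lowest concentration causing a detectable change in normal cell morphology.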

Coxsackievirus B4 [5] = test: Antiviral activity against coxsackievirus B4 infected in human HeLa cells assessed as inhibition of virus induced cytopathicity after 2 to 4 days by MTS assay; assay type: functional, organism-based; conditions: Enterovirus B
[6] = Cytotoxicity against african green monkey Vero cells assessed as altered cell morphology; assay type: cell-based; conditions: chlorocebus sabaeus; procedure, shortened: as §2
[7] = Cytotoxicity against MDCK cells assessed as altered cell morphology; assay type: cell-based, Canis lupus familiaris; conditions: dog; procedure, shortened: as §2
Influenza A virus [8] = test: Antiviral activity against Influenza A H1N1 virus subtype infected in MDCK cells assessed as inhibition of virus induced cytopathicity after 2 to 4 days by MTS assay; assay type: functional, organism-based
Influenza B virus [9] = test: Antiviral activity against Influenza B virus infected in MDCK cells assessed as inhibition of virus induced cytopathicity by visual scoring of CPE; assay type: functional, organism-based
Influenza A virus [10] = test: Antiviral activity against Influenza A H3N2 virus subtype infected in MDCK cells assessed as inhibition of virus induced cytopathicity after 2 to 4 days by MTS assay; assay type: functional, organism-based
Influenza B virus [11] = test: Antiviral activity against Influenza B virus infected in MDCK cells assessed as inhibition of virus induced cytopathicity after 2 to 4 days by MTS assay; assay type: functional, organism-based
Influenza A virus [12] = test: Antiviral activity against Influenza A H1N1 virus subtype infected in MDCK cells assessed as inhibition of virus induced cytopathicity by visual scoring of CPE; assay type: functional, organism-based
[13] = Cytotoxicity against MDCK cells assessed as cell viability by MTS assay; assay type: cell-based, Canis lupus familiaris; conditions: dog, MDCK cells; procedure, shortened: as §1
[14] = test system: Vesicular stomatitis virus; test: Antiviral activity against Vesicular stomatitis virus infected in human HeLa cells assessed as inhibition of virus induced cytopathicity by visual scoring of CPE; assay type: functional, organism-based
Human alphaherpesvirus 1 [15] = test: Antiviral activity against Herpes simplex virus 1 KOS infected in HEL cells assessed as inhibition of virus induced cytopathicity after 2 to 4 days by MTS assay; assay type: functional, organism-based; conditions: Human alphaherpesvirus 1, KOS
Human alphaherpesvirus 1 [16] = test: Antiviral activity against thymidine kinase deficient acyclovir-resistant Herpes simplex virus 1 KOS infected in HEL cells assessed as inhibition of virus induced cytopathicity after 2 to 4 days by MTS assay; assay type: functional, organism-based; conditions: Human alphaherpesvirus 1, KOS
[17] = test system: Respiratory syncytial virus; test: Antiviral activity against Respiratory syncytial virus infected in human HeLa cells assessed as inhibition of virus induced cytopathicity by visual scoring of CPE; assay type: functional, organism-based
Human alphaherpesvirus 2 = test: Antiviral activity against Herpes simplex virus 2 G infected in HEL cells assessed as inhibition of virus induced cytopathicity after 2 to 4 days by MTS assay; assay type: functional, organism-based; conditions: Human alphaherpesvirus 2, strain G
Coxsackievirus B4 [18] = test: Antiviral activity against Coxsackie virus B4 infected in african green monkey Vero cells assessed as inhibition of virus induced cytopathicity after 2 to 4 days by MTS assay; assay type: functional, organism-based; conditions: Enterovirus B
Punta Toro virus = test: Antiviral activity against Punta Toro virus infected in african green monkey Vero cells assessed as inhibition of virus induced cytopathicity after 2 to 4 days by MTS assay; assay type: functional, organism-based
Vaccinia virus = test: Antiviral activity against Vaccinia virus infected in HEL cells assessed as inhibition of virus induced cytopathicity after 2 to 4 days by MTS assay; assay type: functional, organism-based; conditions: Orthopoxvirus vaccinia
[19] = Cytotoxicity against human HEL cells assessed as altered cell morphology; assay type: cell-based; procedure, shortened: as §2
[20] = test system: Mammalian orthoreovirus 1; test: Antiviral activity against Reovirus 1 virus infected in african green monkey Vero cells assessed as inhibition of virus induced cytopathicity after 2 to 4 days by MTS assay; assay type: functional, organism-based; conditions: Mammalian orthoreovirus 1, Vero
Coxsackievirus B4 [21] = test: Antiviral activity against coxsackievirus B4 infected in human HeLa cells assessed as inhibition of virus induced cytopathicity by visual scoring of CPE; assay type: functional, organism-based; conditions: Enterovirus B
[22] = test system: Vesicular stomatitis virus; test: Antiviral activity against Vesicular stomatitis virus infected in HEL cells assessed as inhibition of virus induced cytopathicity after 2 to 4 days by MTS assay; assay type: functional, organism-based
Human respirovirus 3 = test: Antiviral activity against parainfluenza-3 virus infected in african green monkey Vero cells assessed as inhibition of virus induced cytopathicity after 2 to 4 days by MTS assay; assay type: functional, organism-based; conditions: Human respirovirus 3, Vero
Influenza A virus [23] = test: Antiviral activity against Influenza A H3N2 virus subtype infected in MDCK cells assessed as inhibition of virus induced cytopathicity by visual scoring of CPE; assay type: functional, organism-based

Nc1ncnc2c1ncn2C[C@H](O)CO [(S)-DHPA]
CC50 [1]: > 250 µg/mL | EC50 [2]: > 250 µg/mL | EC50 [3]: > 250 µg/mL | MCC [4]: > 250 µg/mL | EC50 (Coxsackievirus B4 [5]): > 250 µg/mL | MCC [6]: > 250 µg/mL

NC12CC3CC(CC(C3)C1)C2 [AMANTADINE]
MCC [7]: > 200 µg/mL | EC50 (Influenza A virus [8]): 44 µg/mL (≈ 291 µM) | EC50 (Influenza B virus [9]): > 200 µg/mL | EC50 (Influenza A virus [10]): 0.2 µg/mL (≈ 1.32 µM) | EC50 (Influenza B virus [11]): > 200 µg/mL | EC50 (Influenza A virus [12]): 18 µg/mL (≈ 119 µM) | CC50 [13]: > 200 µg/mL

NC(=O)c1ncn([C@@H]2O[C@H](CO)[C@@H](O)[C@H]2O)n1 [RIBAVIRIN]
CC50 [1]: > 250 µg/mL | EC50 [14]: 10 µg/mL (≈ 40.9 µM) | EC50 [2]: 2.8 µg/mL (≈ 11.5 µM) | EC50 (Human alphaherpesvirus 1 [15]): 1 µg/mL (≈ 4.09 µM) | EC50 (Human alphaherpesvirus 1 [16]): 2 µg/mL (≈ 8.19 µM) | MCC [4]: > 250 µg/mL | EC50 [17]: 6 µg/mL (≈ 24.6 µM) | EC50 (Human alphaherpesvirus 2): 2 µg/mL (≈ 8.19 µM) | EC50 (Coxsackievirus B4 [18]): 250 µg/mL (≈ 1020 µM) | MCC [7]: > 100 µg/mL | EC50 (Punta Toro virus): 112 µg/mL (≈ 459 µM) | EC50 (Vaccinia virus): 10 µg/mL (≈ 40.9 µM) | MCC [19]: > 250 µg/mL | EC50 (Influenza A virus [8]): 12 µg/mL (≈ 49.1 µM) | EC50 (Influenza B virus [9]): 7 µg/mL (≈ 28.7 µM) | EC50 (Influenza A virus [10]): 8.4 µg/mL (≈ 34.4 µM) | EC50 (Coxsackievirus B4 [5]): 14 µg/mL (≈ 57.3 µM) | EC50 [20]: 112 µg/mL (≈ 459 µM) | EC50 (Coxsackievirus B4 [21]): 50 µg/mL (≈ 205 µM) | EC50 (Influenza B virus [11]): 4.3 µg/mL (≈ 17.6 µM) | EC50 [22]: > 250 µg/mL | EC50 (Human respirovirus 3): 95 µg/mL (≈ 389 µM) | EC50 (Influenza A virus [12]): 9 µg/mL (≈ 36.9 µM) | MCC [6]: > 250 µg/mL

CC(N)C12CC3CC(CC(C3)C1)C2 (stereo not given) [RIMANTADINE]
EC50 (Influenza A virus [23]): 0.03 µg/mL (≈ 0.167 µM) | MCC [7]: > 200 µg/mL | EC50 (Influenza A virus [8]): 12 µg/mL (≈ 66.9 µM) | EC50 (Influenza B virus [9]): > 200 µg/mL | EC50 (Influenza A virus [10]): 0.02 µg/mL (≈ 0.112 µM) | EC50 (Influenza B virus [11]): > 200 µg/mL | EC50 (Influenza A virus [12]): 4 µg/mL (≈ 22.3 µM) | CC50 [13]: > 200 µg/mL
